The source of these data is ChEMBL document CHEMBL1127482 (J Med Chem, 1994).

The target of assay [1] is Integrin alpha-V/beta-5 (Homo sapiens, UniProt P06756+P18084). Briefly: Binding affinity against integrin alpha V-beta5 in enzyme linked immunosorbent assay (ELISA). Format: protein-complex assay. In short, it runs like this: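 It is added to wells coated with human vitronectin in 0.1 M carbonate, pH 9.6, with 10-fold serial peptide dilutions for 3 h at room temperature. Detection uses rabbit anti-VnR, HRP anti-rabbit IgG and o-phenylenediamine/H2O2.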
Chain of Integrin alpha-V/beta-5 (P06756 31-889 limits assumed): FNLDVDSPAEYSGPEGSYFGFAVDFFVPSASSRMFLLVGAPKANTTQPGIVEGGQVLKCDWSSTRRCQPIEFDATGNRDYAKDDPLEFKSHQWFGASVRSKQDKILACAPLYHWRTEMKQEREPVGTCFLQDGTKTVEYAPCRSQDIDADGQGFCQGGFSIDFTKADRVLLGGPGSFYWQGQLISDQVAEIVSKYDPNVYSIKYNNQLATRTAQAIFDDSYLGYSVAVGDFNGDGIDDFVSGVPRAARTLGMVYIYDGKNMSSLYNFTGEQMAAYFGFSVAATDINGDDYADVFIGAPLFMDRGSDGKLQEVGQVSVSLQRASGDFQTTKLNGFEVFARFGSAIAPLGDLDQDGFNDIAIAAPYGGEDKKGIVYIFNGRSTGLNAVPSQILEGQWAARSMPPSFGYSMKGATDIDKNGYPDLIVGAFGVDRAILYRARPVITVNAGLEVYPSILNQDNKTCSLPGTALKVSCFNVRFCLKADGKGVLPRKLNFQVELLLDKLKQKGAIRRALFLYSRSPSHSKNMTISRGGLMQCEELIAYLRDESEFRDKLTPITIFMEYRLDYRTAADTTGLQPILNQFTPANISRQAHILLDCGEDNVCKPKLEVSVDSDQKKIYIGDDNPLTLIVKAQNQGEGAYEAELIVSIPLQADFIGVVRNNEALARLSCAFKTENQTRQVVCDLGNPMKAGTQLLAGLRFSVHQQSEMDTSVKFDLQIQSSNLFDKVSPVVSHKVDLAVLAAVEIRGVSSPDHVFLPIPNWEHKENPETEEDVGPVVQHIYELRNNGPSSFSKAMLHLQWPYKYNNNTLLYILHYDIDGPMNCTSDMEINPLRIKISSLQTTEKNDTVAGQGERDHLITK
Chain of Integrin alpha-V/beta-5 (P06756 891-1048 limits assumed): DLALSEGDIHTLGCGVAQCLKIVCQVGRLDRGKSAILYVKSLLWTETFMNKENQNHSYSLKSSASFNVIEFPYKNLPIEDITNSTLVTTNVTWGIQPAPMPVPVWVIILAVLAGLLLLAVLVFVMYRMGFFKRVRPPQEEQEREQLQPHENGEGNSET
Chain of Integrin alpha-V/beta-5 (P18084 24-799 limits assumed): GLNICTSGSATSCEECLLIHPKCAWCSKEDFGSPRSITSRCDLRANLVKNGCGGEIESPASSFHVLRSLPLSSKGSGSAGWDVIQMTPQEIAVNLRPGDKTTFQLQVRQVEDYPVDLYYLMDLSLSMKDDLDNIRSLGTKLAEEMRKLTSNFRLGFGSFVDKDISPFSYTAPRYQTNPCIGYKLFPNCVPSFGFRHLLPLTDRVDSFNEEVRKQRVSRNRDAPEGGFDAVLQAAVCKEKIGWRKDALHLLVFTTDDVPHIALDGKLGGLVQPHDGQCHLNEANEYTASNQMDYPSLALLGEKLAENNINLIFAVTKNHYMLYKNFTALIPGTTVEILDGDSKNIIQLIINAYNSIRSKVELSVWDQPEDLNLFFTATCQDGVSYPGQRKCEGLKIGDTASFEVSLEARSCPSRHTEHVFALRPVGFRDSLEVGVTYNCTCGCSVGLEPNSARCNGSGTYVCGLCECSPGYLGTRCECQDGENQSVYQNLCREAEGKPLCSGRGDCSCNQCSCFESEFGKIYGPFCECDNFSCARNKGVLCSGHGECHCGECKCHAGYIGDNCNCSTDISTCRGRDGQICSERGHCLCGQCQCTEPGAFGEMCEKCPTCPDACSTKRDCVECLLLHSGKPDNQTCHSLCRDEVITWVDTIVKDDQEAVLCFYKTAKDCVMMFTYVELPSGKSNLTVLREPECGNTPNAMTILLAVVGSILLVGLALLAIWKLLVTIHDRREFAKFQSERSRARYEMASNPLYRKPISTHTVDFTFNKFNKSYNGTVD
(ELISA stands for enzyme-linked immunosorbent assay.)

Assay [2] is filed under the species Homo sapiens. The assay is described as follows: Inhibition of 10 uM ADP induced platelet aggregation in human platelet rich citreated plasma (PRP). Type of assay: functional. In short, it runs like this:
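Aggregation is read as the increase in light transmission in an aggregometer, with platelets used within 3 h of collection. IC50 comes from regression of dose-response curves for inhibition of maximal aggregation, adjusted against a standard run in each experiment.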

*1 amine or outer side, *2 acyl side, *3 side chain or, on linkers, in order; H or OH if unused. Where a SMILES comes first, the peptide text is derived from it. Bridges are numbered along the chain shown (N, C = ends). X1 = O=C(CC1(S[*:2])CCCCC1)[*:1]; X4 = C[C@H](S[*:2])C(=O)[*:1]

Broadly, the IC50 is the concentration needed to halve the response being measured. Read a high IC50 as lower potency. Consider `COc1ccc(C[C@@H]2NC(=O)[C@H](CC(=O)O)NC(=O)CNC(=O)[C@H](CCCNC(=N)N)NC(=O)[C@H](Cc3ccc(O)cc3)NC(=O)CNC(=O)[C@@H](NC(=O)[C@@H](N)CCCNC(=N)N)C3(CCCCC3)SSC[C@@H](C(=O)N[C@@H](CCCNC(=N)N)C(=O)O)NC(=O)[C@H](CCCNC(=N)N)NC2=O)cc1`, for which the concentration for half-maximal inhibition (IC50) in assay [1] came out at 8.8 µM; in assay [2] it was 0.85 µM.
On to `COc1ccc(C[C@@H]2NC(=O)[C@H](CC(=O)O)NC(=O)CNC(=O)[C@H](CCCN=C(N)N)NC(=O)[C@@H](Cc3c[nH]cn3)NC(=O)CNC(=O)[C@@H](NC(=O)[C@@H](N)CCCN=C(N)N)C3(CCCCC3)SSC[C@@H](C(=O)N[C@@H](CCCN=C(N)N)C(=O)O)NC(=O)[C@H](CCCN=C(N)N)NC2=O)cc1`, for which, in assay [2], the IC50 is 0.4 µM.
In the case of `COc1ccc(C[C@@H]2NC(=O)[C@H](CC(=O)O)NC(=O)CNC(=O)[C@H](CCCN=C(N)N)NC(=O)[C@H](Cc3c[nH]cn3)NC(=O)[C@H](CC(N)=O)NC(=O)[C@@H](NC(=O)[C@@H](N)CCCN=C(N)N)C3(CCCCC3)SSC[C@@H](C(=O)N[C@@H](CCCN=C(N)N)C(=O)O)NC(=O)[C@H](CCCN=C(N)N)NC2=O)cc1`, half-maximal inhibition in assay [2] (IC50) was put at 0.99 µM.
For the molecule `COc1ccc(C[C@@H]2NC(=O)[C@H](CC(=O)O)NC(=O)CNC(=O)[C@H](CCCN=C(N)N)NC(=O)[C@H](Cc3c[nH]cn3)NC(=O)[C@H](CC(=O)O)NC(=O)[C@@H](NC(=O)[C@@H](N)CCCN=C(N)N)C3(CCCCC3)SSC[C@@H](C(=O)N[C@@H](CCCN=C(N)N)C(=O)O)NC(=O)[C@H](CCCN=C(N)N)NC2=O)cc1`, the concentration for half-maximal inhibition (IC50) is 7.2 µM in assay [1] and 2.75 µM in assay [2].
With `CC(C)[C@H]1NC(=O)[C@H](CC(=O)O)NC(=O)CNC(=O)[C@H](CCCN=C(N)N)NC(=O)[C@@H](Cc2c[nH]cn2)NC(=O)CNC(=O)[C@@H](N)CCC/N=C(/N)NC(=O)[C@H](N)C2(CCCCC2)SSC[C@@H](C(=O)N[C@@H](CCCN=C(N)N)C(=O)O)NC(=O)[C@H](CCCN=C(N)N)NC1=O`, inhibition in assay [2] was half-maximal at 0.69 µM (IC50).
In assay [1], `COc1ccc(C[C@@H]2NC(=O)[C@H](CC(=O)O)NC(=O)CNC(=O)[C@H](CCCNC(=N)N)NC(=O)[C@@H]3CCCN3C(=O)[C@H](CC(N)=O)NC(=O)[C@@H](NC(C)=O)CSSC[C@@H](C(N)=O)NC(=O)[C@H](CCCNC(N)=O)NC2=O)cc1` yielded an IC50 of 3.46 µM.
Same read-out and setting: for `COc1ccc(C[C@@H]2NC(=O)[C@H](CC(=O)O)NC(=O)CNC(=O)[C@H](CCCNC(=N)N)NC(=O)[C@@H]3CCCN3C(=O)[C@H](CC(N)=O)NC(=O)[C@@H](NC(C)=O)CSSC[C@@H](C(N)=O)NC(=O)[C@H](CCCN)NC2=O)cc1` the value was 7.7 µM.
Take `NC(N)=NCCC[C@H](NC(=O)[C@@H]1CSSC2(CCCCC2)[C@H](NC(=O)[C@@H](N)CCCN=C(N)N)C(=O)NCC(=O)N[C@@H](Cc2c[nH]cn2)C(=O)N[C@@H](CCCN=C(N)N)C(=O)NCC(=O)N[C@@H](CC(=O)O)C(=O)N[C@@H](Cc2ccc(O)cc2)C(=O)N[C@@H](CCCN=C(N)N)C(=O)N1)C(=O)O`: the half-maximal inhibitory concentration (IC50) in assay [2] stood at 0.97 µM.
For `COc1ccc(C[C@@H]2NC(=O)[C@H](CC(=O)O)NC(=O)CNC(=O)[C@H](CCCN=C(N)N)NC(=O)[C@H](Cc3c[nH]cn3)NC(=O)[C@H](CO)NC(=O)[C@@H](NC(=O)[C@@H](N)CCCN=C(N)N)C3(CCCCC3)SSC[C@@H](C(=O)N[C@@H](CCCN=C(N)N)C(=O)O)NC(=O)[C@H](CCCN=C(N)N)NC2=O)cc1`, the IC50 in assay [1] came to 6.6 µM; in assay [2] it was 0.95 µM.
In the case of `COc1ccc(C[C@@H]2NC(=O)[C@H](CC(=O)O)NC(=O)CNC(=O)[C@H](CCCN=C(N)N)NC(=O)[C@@H]3CCCN3C(=O)[C@H](CC(N)=O)NC(=O)CCSSC[C@@H](C(N)=O)NC(=O)[C@H](CCCN=C(N)N)NC2=O)cc1`, the IC50 in assay [1] is 3 µM.
The same measure, in the same setting: to `COc1ccc(C[C@@H]2NC(=O)[C@H](CC(=O)O)NC(=O)CNC(=O)[C@H](CCCNC(=N)N)NC(=O)[C@@H]3CCCN3C(=O)[C@H](CC(N)=O)NC(=O)[C@@H](NC(C)=O)CSSC[C@@H](C(N)=O)NC(=O)[C@H](C)NC2=O)cc1` belongs 8.85 µM; to `COc1ccc(C[C@@H]2NC(=O)[C@H](CC(=O)O)NC(=O)CNC(=O)[C@H](CCCNC(=N)N)NC(=O)[C@@H]3CCCN3C(=O)[C@H](CC(N)=O)NC(=O)[C@@H](NC(C)=O)CSSC[C@@H](C(N)=O)NC(=O)[C@H](CCC(=O)O)NC2=O)cc1`, 9.47 µM.
Same read-out and setting: for `COc1ccc(C[C@@H]2NC(=O)[C@H](CC(=O)O)NC(=O)CNC(=O)[C@H](CCCN=C(N)N)NC(=O)[C@@H]3CCCN3C(=O)[C@H](CC(N)=O)NC(=O)[C@@H](NC(C)=O)C3(CCCCC3)SSC[C@@H](C(N)=O)NC(=O)[C@H](CCCN=C(N)N)NC2=O)cc1` [listing 1 of 2 here] the value was 2.34 µM.
In assay [2], `COc1ccc(C[C@@H]2NC(=O)[C@H](CC(=O)O)NC(=O)CNC(=O)[C@H](CCCN=C(N)N)NC(=O)[C@@H]3CCCN3C(=O)[C@H](CC(N)=O)NC(=O)[C@@H](NC(C)=O)C3(CCCCC3)SSC[C@@H](C(N)=O)NC(=O)[C@H](CCCN=C(N)N)NC2=O)cc1` [listing 2 of 2 here] yielded an IC50 of 0.15 µM.
The same measure, in the same setting: for `N=C(N)NCCC[C@H](NC(=O)[C@@H]1CSSC2(CCCCC2)[C@H](NC(=O)[C@@H](N)CCCNC(=N)N)C(=O)NCC(=O)N[C@@H](Cc2c[nH]cn2)C(=O)N[C@@H](CCCNC(=N)N)C(=O)NCC(=O)N[C@@H](CC(=O)O)C(=O)N[C@@H](CCc2ccccc2)C(=O)N[C@@H](CCCNC(=N)N)C(=O)N1)C(=O)O` the value was 0.6 µM.
Consider `CC[C@H](C)[C@@H]1NC(=O)[C@@H](NC(=O)[C@@H](N)CCCN=C(N)N)C2(CCCCC2)SSC[C@@H](C(=O)N[C@@H](CCCN=C(N)N)C(=O)O)NC(=O)[C@H](CCCN=C(N)N)NC(=O)[C@H](Cc2ccc(OC)cc2)NC(=O)[C@H](CC(=O)O)NC(=O)CNC(=O)[C@H](CCCN=C(N)N)NC(=O)[C@H](Cc2c[nH]cn2)NC1=O`, for which the IC50 in assay [1] stood at 9.9 µM.
Take `CCCCOc1ccc(C[C@@H]2NC(=O)[C@H](CC(=O)O)NC(=O)CNC(=O)[C@H](CCCNC(=N)N)NC(=O)[C@@H]3CCCN3C(=O)[C@H](CC(N)=O)NC(=O)[C@@H](NC(C)=O)CSSC[C@@H](C(N)=O)NC(=O)[C@H](CCCNC(=N)N)NC2=O)cc1`: the figures for the IC50 in assay [1] and in assay [2] were 10 µM and 0.1 µM, respectively.
As for `COc1ccc(C[C@@H]2NC(=O)[C@H](CC(=O)O)NC(=O)CNC(=O)[C@H](CCCNC(=N)N)NC(=O)[C@@H]3CCCN3C(=O)CNC(=O)[C@@H](NC(=O)[C@@H](N)CCCNC(=N)N)C3(CCCCC3)SSC[C@@H](C(=O)N[C@@H](CCCNC(=N)N)C(=O)O)NC(=O)[C@H](CCCNC(=N)N)NC2=O)cc1`, the 50% inhibitory concentration (IC50) in assay [1] was 1.7 µM.
As to `COc1ccc(C[C@@H]2NC(=O)[C@H](CC(=O)O)NC(=O)CNC(=O)[C@H](CCCNC(=N)N)NC(=O)[C@@H]3CCCN3C(=O)[C@H](CC(N)=O)NC(=O)[C@@H](NC(C)=O)CSSC[C@@H](C(N)=O)NC(=O)[C@H](CC(C)C)NC2=O)cc1`, the IC50 was found to be 7.14 µM in assay [1] and 7.6 µM in assay [2].
In assay [1], `COc1ccc(C[C@@H]2NC(=O)[C@H](CC(=O)O)NC(=O)CNC(=O)[C@H](CCCNC(=N)N)NC(=O)[C@@H]3CCCN3C(=O)[C@H](CC(N)=O)NC(=O)[C@@H](NC(C)=O)CSSC[C@@H](C(N)=O)NC(=O)[C@H](CCCCN)NC2=O)cc1` had an IC50 of 5.82 µM.
In the case of `COc1ccc(C[C@@H]2NC(=O)[C@H](CC(=O)O)NC(=O)CNC(=O)[C@H](CCCNC(=N)N)NC(=O)[C@@H](Cc3ccc(O)cc3)NC(=O)CNC(=O)[C@@H](NC(=O)[C@@H](N)CCCNC(=N)N)C3(CCCCC3)SSC[C@@H](C(=O)N[C@@H](CCCNC(=N)N)C(=O)O)NC(=O)[C@H](CCCNC(=N)N)NC2=O)cc1`, the values for the IC50 in assay [1] and in assay [2] were 10 µM and 0.52 µM, respectively.
In turn, `CCCCOc1ccc(C[C@@H]2NC(=O)[C@H](CC(=O)O)NC(=O)CNC(=O)[C@H](CCCN=C(N)N)NC(=O)[C@@H]3CCCN3C(=O)[C@H]([C@@H](C)CC)NC(=O)[C@@H](NC(C)=O)CSSC[C@@H](C(N)=O)NC(=O)[C@H](CCCN=C(N)N)NC2=O)cc1` registered an IC50 in assay [2] of 0.48 µM.
Molecule `COc1ccc(C[C@@H]2NC(=O)[C@H](CC(=O)O)NC(=O)CNC(=O)[C@H](CCCCN)NC(=O)[C@@H]3CCCN3C(=O)[C@H](CC(N)=O)NC(=O)[C@@H](NC(C)=O)CSSC[C@@H](C(N)=O)NC(=O)[C@H](CCCN=C(N)N)NC2=O)cc1` displayed an IC50 in assay [2] of 0.7 µM.
On the same count and under the same terms, for `CC[C@H](C)[C@@H]1NC(=O)[C@@H](NC(C)=O)CSSC[C@@H](C(N)=O)NC(=O)[C@H](CCCN=C(N)N)NC(=O)[C@H](Cc2ccc(O)cc2)NC(=O)[C@H](CC(=O)O)NC(=O)CNC(=O)[C@H](CCCN=C(N)N)NC(=O)[C@@H]2CCCN2C1=O` (Ac-CIPRGDYRC-NH2; disulfide 1-9) the value was 0.33 µM.
As for `COc1ccc(C[C@@H]2NC(=O)[C@H](CC(=O)O)NC(=O)CNC(=O)[C@H](CCCN=C(N)N)NC(=O)[C@@H]3CCCN3C(=O)[C@H](CC(N)=O)NC(=O)CC3(CCCCC3)SSC[C@@H](C(N)=O)NC(=O)[C@H](CCCN=C(N)N)NC2=O)cc1` (NPRGDY(Me)RC-NH2; linker N-8 via X1), the IC50 in assay [1] amounted to 4.9 µM; in assay [2], 0.17 µM.
With `COc1ccc(C[C@@H]2NC(=O)[C@H](CC(=O)O)NC(=O)CNC(=O)[C@H](CCCN=C(N)N)NC(=O)[C@@H]3CCCN3C(=O)[C@H](CC(N)=O)NC(=O)[C@H](C)SSC[C@@H](C(N)=O)NC(=O)[C@H](CCCN=C(N)N)NC2=O)cc1` (NPRGDY(Me)RC-NH2; linker N-8 via X4), in assay [2], 0.17 µM corresponded to half-maximal inhibition (IC50).
`CC(C)C[C@@H]1NC(=O)[C@H](CC(=O)O)NC(=O)CNC(=O)[C@H](CCCNC(=N)N)NC(=O)[C@H](Cc2c[nH]cn2)NC(=O)CNC(=O)[C@H](NC(=O)CN)C(C)(C)SSC[C@@H](C(=O)N[C@@H](C)C(=O)O)NC(=O)[C@H](CCCNC(=N)N)NC1=O` (stereo in doubt; 1): the IC50 in assay [1] worked out at 8.26 µM.
